PDI turbidity = inhibitors of human PDI, primary screen, biochemical, turbidity, single point, plate reader; inhibition, % at 10 µM; PDI insulin aggregation turbidity, A650, 90 min; 350,000 tested, 0.052% active;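 active = mean inhibition across replicates of 30% or more, whatever share of single replicates reach that level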
Target sequence (P07237 whole entry, looked up): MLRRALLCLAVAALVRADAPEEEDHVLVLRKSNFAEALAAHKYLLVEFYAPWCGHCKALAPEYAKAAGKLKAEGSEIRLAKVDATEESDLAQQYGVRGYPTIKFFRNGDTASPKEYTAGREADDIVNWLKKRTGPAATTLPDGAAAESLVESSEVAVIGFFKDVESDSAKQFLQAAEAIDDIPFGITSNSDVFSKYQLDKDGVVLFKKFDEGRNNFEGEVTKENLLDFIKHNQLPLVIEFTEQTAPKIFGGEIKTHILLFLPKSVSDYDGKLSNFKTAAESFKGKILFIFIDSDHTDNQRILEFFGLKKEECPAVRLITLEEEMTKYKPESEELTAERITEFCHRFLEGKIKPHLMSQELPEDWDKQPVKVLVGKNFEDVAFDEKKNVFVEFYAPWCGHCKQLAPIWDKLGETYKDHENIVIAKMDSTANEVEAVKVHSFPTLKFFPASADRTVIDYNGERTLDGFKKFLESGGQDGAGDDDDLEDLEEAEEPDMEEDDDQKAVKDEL
PvdQ inh = P. aeruginosa PvdQ acylase inhibitors, primary screen, biochemical, fluorescence, plate reader and imaging, single point. purified PvdQ acylase. PvdQ acylase [Pseudomonas aeruginosa LESB58]. inhibition, % at 10 µM. 340,000 tested, 0.063% active; in the data active = inhibition above about 30%, passing the limit was not always enough;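 note: 0% = vehicle neutral wells and 100% = reference inhibitor wells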
rRNA inh HTS = reduced GFP signal of wild-type E. coli, primary screen, bacterial rRNA inhibitor project, GFP/RFP fluorescence, OD600, single point; 350,000 tested, 1.6% active; AID 720706, 2013; E. coli WT GFP vs humanized-ribosome RFP mutants, 24 h; hits give low values; DMSO median 0, no signal -100; GFP signal change (wild-type ribosome), % (no concentration beside the values);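 active = significant combined selectivity score with lowered wild-type GFP, culture density cut under 30%, mutant RFP and density less affected; inactive = any of these conditions unmet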
FN deposition inh = inhibitors of fibronectin matrix deposition, primary screen, AH1F cells, Alexa488-fibronectin fluorescence, plate reader | AH1F fibroblasts, overnight | inhibition, % at 12.6 µM | 350,000 tested, 0.086% active;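 active = mean inhibition across replicates of 30% or more, regardless of how many single replicates reach that level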;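 note: positive control wells lacked labelled fibronectin entirely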
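Assay system: AH1F fibroblast monolayer, labelled fibronectin deposition. Amount: 10000 cells per well. Also added: labelled fibronectin 24 nM. Compound: single-point pinned compound. Incubation: cell attachment 1 h, compound and FN exposure overnight. Detection: fluorescence after three HBSS washes, excitation 485 nm, emission 525 nm. Read-out: inhibition of fibronectin deposition signal.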
HIV Env fusion = inhibitors of HIV-1 Env-driven cell-cell fusion, primary screen, HeLa-JRFL effector, CEM21 target cells, luciferase. AID 651610, 2012. inhibition, % at 12.3 µM. 360,000 tested, 1.1% active;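 active = mean replicate inhibition score of at least 50 and every replicate individually at or above 50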;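 note: 0% = plate neutral controls and 100% = maraviroc near 300 nM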
ERp5 inh = inhibitors of ERp5-driven insulin aggregation, primary screen, biochemical, turbidity, absorbance 650 nm, single point; AID 651711, 2012; 350,000 tested, 0.05% active; Protein disulfide-isomerase A6 (Homo sapiens), Q15084; inhibition, % at 9.99 µM; 90 min;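 active = mean replicate inhibition above about 25%, with every replicate also reaching it, limit read from the data, passing the limit was not always enough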
Numbers without * were called inactive; . = not tested or not shown; [ ] = another dose, or the depositor's remark. A selection: hits, their analogues and other compounds. The true share with any hit is near 2.2%.

SMILES	PDI turbidity	PvdQ inh	rRNA inh HTS	FN deposition inh	HIV Env fusion	ERp5 inh
Cc1cc(C(=O)Nc2ccc(Cl)cc2)c(C)n1-c1ccccc1	2	.	-40*	3	-160	-2
O=S(=O)(NCc1ccccc1)c1ccc(S(=O)(=O)N(Cc2cccs2)CC2CCCO2)cc1 (configuration not stated)	-7	12	.	-9	61*	.
COCCNC(=O)/C(C#N)=C/C(C)=C/c1ccccc1	8	-11	-22*	2	10	4
CCOC(=O)c1c(NC(=O)CN2CCCCC2)sc2c1CCN(C(=O)OCC)C2	3	-11	-38*	.	.	1
O=C(C[C@@H]1C[C@@H]2c3cc(NS(=O)(=O)c4ccc(F)cc4)ccc3O[C@@H]2[C@H](CO)O1)NC1CCCCC1	.	.	-2	.	-5[16.7 µM]	-5
CC1CC(C)CN(C(=S)SCc2nc(N)nc(Nc3ccccc3)n2)C1 (configuration not stated)	-1	-6	-22*	-12	2	3
O=C(C[C@H]1CC[C@H]2[C@@H](COC[C@@H](O)CN2C(=O)Nc2cc(Cl)cc(Cl)c2)O1)N1CCOCC1	.	.	-27*	-5	9[16.7 µM]	.
O=C(CCCSc1nc2ccccc2[nH]1)N1CCN(c2ccccc2)CC1	9	-5	.	8	30	.
COc1cc(OC)c(OC)cc1CN1CCCC(C(=O)c2sccc2C)C1 (configuration not stated)	-11	2	-3	8	-2	-1
CN1[C@@H]2c3ccc(/C=C/c4ccccc4)c(=O)n3C[C@@H]2[C@@H](CO)[C@@H]1C(=O)N1CCCCC1	.	.	0	.	.	1
N#C/C(=C/c1ccc(Sc2nc3ccccc3[nH]2)o1)c1cccc(Br)c1	16	-4	.	.	.	.
COc1ccccc1N1CCN(S(=O)(=O)c2ccccc2)CC1	-3	-6	.	.	27	.
COc1ccc2c3c(n(C)c2c1)[C@H](CO)N(S(C)(=O)=O)CC31CN(C(=O)C2CC2)C1	.	.	7	.	.	.
O=C(C[C@H]1C[C@H]2c3cc(NS(=O)(=O)c4ccccc4)ccc3O[C@H]2[C@H](CO)O1)NC1CCCCC1	.	.	-4	2	13[16.7 µM]	3
Cc1ccc(-c2nnc(COC(=O)c3ccco3)o2)cc1	-4	-9	0	8	26	6
Cc1ccc(N(CC(O)Cn2c3ccccc3c3ccccc32)S(C)(=O)=O)cc1 (configuration not stated)	2	-6	-30	.	.	-5
COc1ccc(OCC(=O)NNc2c3ccccc3nc3ccccc23)cc1	-11	7	.	-1	59*	.
COCC(=O)N(C)C[C@@H]1Oc2cc(C#CCN(C)C)ccc2S(=O)(=O)N([C@H](C)CO)C[C@H]1C	.	.	5	-2	-6[16.7 µM]	-5
O=C(CCCn1c(=S)[nH]c2cc3c(cc2c1=O)OCO3)N1CCN(c2ccc(Cl)cc2)CC1	5	-19	.	-1	99*	.
Cc1ccc(C2(O)C(=O)c3ccccc3C2=O)c(O)c1C	-2	-1	-16	0	-1	3
C/C=C/c1cnc2c(c1)C(=O)N([C@@H](C)CO)C[C@@H](C)[C@@H](CN(C)C(=O)NC1CCCC1)O2	.	.	1	.	-7[16.7 µM]	1
CO[C@@H]1CN(C)C(=O)c2ccc(NS(=O)(=O)c3cn(C)cn3)cc2OC[C@@H](C)N(CC2CC2)C[C@H]1C	.	.	4	-2	.	0
O=C(Nc1cc(F)ccc1F)N1CCN(c2ccnc3cc(Cl)ccc23)CC1	3	-2	-28*	0	17	2
Cc1cc(C2(c3ccc(O)c(C)c3)OC(=O)c3ccccc32)ccc1O	-5	-12	-37	2	.	-2
CN(C)C(=O)C[C@@H]1C[C@@H]2c3cc(NS(=O)(=O)c4ccc(F)cc4)ccc3O[C@@H]2[C@@H](CO)O1	.	.	-1	2	70*[16.7 µM]	.
SMILES	PDI turbidity	PvdQ inh	rRNA inh HTS	FN deposition inh	HIV Env fusion	ERp5 inh
O=S(=O)(c1cnc(Cl)c(Br)c1)N1CCc2ccccc21	-9	-8	-1	18	11	4
C[C@@H]1[C@@H](Sc2ccccc2)CC(=O)O[C@@H]1c1ccc(-c2ccccc2)cc1	-4	2	-1	2	-18	3
CN=c1scc(-c2ccccc2F)n1/N=C/c1ccc[nH]1	0	-4	-22*	1	67*	-2
CC1Cc2cc(-c3csc(NC(=O)Cc4cccs4)n3)ccc2N1S(C)(=O)=O (configuration not stated)	1	-13	.	11	75*	.
CSc1cccc(N2CC(C(=O)Nc3cccc(S(=O)(=O)N4CCCC4)c3)CC2=O)c1 (configuration not stated)	-4	-13	-22	.	116*	-1
O=C(NCc1nc2ccccc2[nH]1)C1=C[C@@H](C2CC2)C[C@@H](OCc2ccc(CO)cc2)O1	-2	16	-27*	2	6[16.7 µM]	-2
CN(C)C(=O)C[C@@H]1C[C@H]2c3cc(NS(=O)(=O)c4ccc(F)cc4)ccc3O[C@H]2[C@H](CO)O1	.	.	1	-6	90*[16.7 µM]	.
Cc1noc(C)c1NC(=O)N(C)C[C@H]1OCCCC[C@@H](C)Oc2ccc(NC(=O)Nc3ccc4c(c3)OCO4)cc2C(=O)N([C@@H](C)CO)C[C@H]1C	.	.	2	.	-14[16.7 µM]	2
N#CCCN1CCN(C(=S)c2ccc(-c3ccc(Cl)cc3)o2)CC1	-3	-3	-28*	.	.	1
CCCCCCCCOC(=O)C[N+](C)(C)C/C=C(/C)Cl	4	-8	-35*	.	1	6
CCOC(=O)N1CCN(c2nc3ccccc3n3cnnc23)CC1	3	5	-17*	-3	-7	0
S=C(c1cn(Cc2ccccc2)c2ccccc12)N1CCOCC1	-2	-5	-29*	6	-2	-1
O=C(N[C@H]1CC[C@@H](CCNS(=O)(=O)c2ccc(Cl)cc2)O[C@H]1CO)c1ccccn1	.	.	-4	2	-1[16.7 µM]	1
Cc1ccc(S(=O)(=O)N(C)C[C@@H]2Oc3ncc(/C=C/c4ccccc4)cc3C(=O)N([C@H](C)CO)C[C@@H]2C)cc1	.	.	0	.	75*[16.7 µM]	9
COc1ccc(CCC(=O)NNC(=S)NCc2ccc(F)cc2)cc1	-3	-8	-29*	-14	10	-4
C[C@H](NC(=O)C[C@H]1C=C[C@@H](NC(=O)CN2CCOCC2)[C@H](CO)O1)c1ccccc1	.	.	1	2	51[16.7 µM]	3
COc1ccc(/C=c2\s/c(=C\C(=O)C(C)(C)C)[nH]c2=O)cc1O	6	-14	-26*	-5	-11	3

Screens: PubChem BioAssay, Broad Institute
